From ChEMBL document CHEMBL4184212, “Design, synthesis and evaluation against Chikungunya virus of novel small-molecule antiviral agents” (Bioorg Med Chem, 2018)

Legend:
[1] = Cytotoxicity against African green monkey Vero cells assessed as decrease in cell viability after 5 days by MTS/PMS method; type: cell-based; details: chlorocebus sabaeus
Summary of the method: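 Uninfected Vero cells in MEM Rega-3 with 2% FBS were treated with compound alongside the antiviral assay. Metabolic activity was read by MTS/PMS, and wells were checked microscopically for morphology changes. CC50 is the concentration reducing metabolic activity by 50%, found by logarithmic interpolation. Values are the mean of ≥3 independent experiments.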

Chikungunya virus = assay: Antiviral activity against Chikungunya virus Indian Ocean 889 infected in African green monkey Vero cells assessed as inhibition of virus-induced cytopathic effect after 5 days by MTS/PMS method; type: functional, organism-based; details: Indian Ocean 889, Vero, 120 h
[2] = Selectivity index, ratio of CC50 for African green monkey Vero cells to EC50 for Chikungunya virus Indian Ocean 889 infected in African green monkey Vero cells; type: toxicity; details: read-out: Ratio CC50/EC50

Row | Structure (SMILES) | CC50 at 120 h [1] | EC50 (Chikungunya virus) | EC90 (Chikungunya virus) | selectivity ratio [2]
1 | CC(C)(C)c1ccc(/C=C/C(=O)NCc2ccc(C(F)(F)F)cc2)cc1 | 115 µM | 125 µM | 47.9 µM | 0.9
2 | CC(C)(C)c1ccc(/C=C/C(=O)N/N=C/c2ccc(C(C)(C)C)cc2)cc1 |  | > 276 µM | > 276 µM | 
3 | C/C(=N\NC(=O)/C=C/c1ccc(C(C)(C)C)cc1)c1cnccn1 | > 310 µM | 103 µM | 122 µM | 1.2
4 | CCOc1ccc(/C=N/NC(=O)CCc2ccc(C(C)(C)C)cc2)cc1OCC |  | > 11 µM | > 11 µM | 
5 | COc1ccc(/C=N/NC(=O)/C=C/c2ccc(C(C)(C)C)cc2)cc1 | 117 µM | 5.9 µM | 38.8 µM | 19.8
6 | CCOc1ccc(/C=N/NC(=O)/C=C/c2ccc(C)cc2)cc1OCC | > 284 µM | 113 µM | > 284 µM | > 2.5
7 | CC(C)(C)c1ccc([C@@H]2C[C@H]2C(=O)N/N=C/c2ccc(O)cc2)cc1 |  | 2.7 µM | 3.8 µM | 
8 | CCOc1ccc(/C=N/NC(=O)[C@@H]2C[C@H]2c2ccc(C(C)(C)C)cc2)cc1OCC | 72 µM | 5 µM | 6.4 µM | 14
9 | C/C(=N\NC(=O)/C=C/c1ccc(C(C)(C)C)cc1)c1ccc(-c2ccccc2)cc1 |  | > 252 µM | > 252 µM | 
10 | O=C(CCc1ccccc1)N/N=C/c1ccc(C2CCCCC2)cc1 |  | > 96 µM | > 96 µM | 
11 | CC(C)(C)c1ccc(/C=C/C(=O)N/N=C/c2ccc(O)cc2)cc1 | 7.3 µM |  |  | 
12 | C/C(=N\NC(=O)CCc1ccc(C(C)(C)C)cc1)c1ccc(C2CCCCC2)cc1 |  | > 82.4 µM | > 82.4 µM | 
13 | CC(C)(C)c1ccc(/C=C/C(=O)NCc2ccc(-c3ccccc3)cc2)cc1 | 4.3 µM | 2.9 µM | > 271 µM | 
14 | C/C(=N\NC(=O)/C=C/c1ccc(C(C)(C)C)cc1)c1ccc(C2CCCCC2)cc1 |  | > 248 µM | > 248 µM | 
15 | Cc1ccc(/C=C/C(=O)N/N=C/c2ccc(C)cc2)cc1 |  | > 359 µM | > 359 µM | 
16 | Cc1ccc(/C=N/NC(=O)/C=C/c2ccc(C(C)(C)C)cc2)cc1 | 124 µM | 5.8 µM | 10 µM | 21.4
17 | CC(C)(C)c1ccc(/C=C/C(=O)N/N=C/c2ccc([N+](=O)[O-])cc2)cc1 |  | > 285 µM | > 285 µM | 
18 | O=C(/C=C/c1ccccc1)NCc1ccc(-c2ccccc2)cc1 |  | > 319 µM | > 319 µM | 
19 | CCN(CC)CCCC(C)Nc1ccnc2cc(Cl)ccc12 (centres undefined) [CHLOROQUINE] | 89 µM |  | 21 µM | 

Row | Structure (SMILES) | CC50 at 120 h [1] | EC50 (Chikungunya virus) | EC90 (Chikungunya virus) | selectivity ratio [2]
20 | COc1ccc(/C(C)=N/NC(=O)[C@@H]2C[C@H]2c2ccccc2)cc1 | 72 µM | 5.6 µM | 12 µM | 13
21 | Cc1ccc(/C=N/NC(=O)CCc2ccccc2)cc1 |  | > 375 µM | > 375 µM | 
22 | CCOc1ccc(/C=N/NC(=O)/C=C/c2ccc(C(C)(C)C)cc2)cc1OCC | 101 µM |  | 11 µM | 32
23 | CC(C)(C)c1ccc(/C=C/C(=O)N/N=C/c2ccc(-c3ccccc3)cc2)cc1 | 20.1 µM |  |  | 
24 | CC(C)c1ccc(/C=N/NC(=O)/C=C/c2ccc(C(C)(C)C)cc2)cc1 | 7.4 µM | 2.1 µM |  | 3.5
25 | O=C(CCc1ccccc1)N/N=C/c1ccc(O)cc1 |  | > 373 µM | > 373 µM | 
26 | CC(C)(C)c1ccc(CCC(=O)N/N=C/c2ccc(O)cc2)cc1 |  | 36.4 µM |  | 
27 | O=C(/C=C/c1ccccc1)NCc1ccc(C(F)(F)F)cc1 |  | > 246 µM | > 246 µM | 
28 | CC(C)(C)c1ccc([C@@H]2C[C@H]2C(=O)N/N=C/c2ccc(C(F)(F)F)cc2)cc1 | 30 µM | 14 µM | 19 µM | 2.1
29 | C/C(=N\NC(=O)/C=C/c1ccccc1)c1ccc(C2CCCCC2)cc1 |  | > 289 µM | > 289 µM | 
30 | C/C(=N\NC(=O)[C@@H]1C[C@H]1c1ccccc1)c1ccc(C2CCCCC2)cc1 | 101 µM | 32 µM | 44 µM | 3.1
31 | Cc1ccc(/C=N/NC(=O)/C=C/c2ccccc2)cc1 | 84.4 µM | 93.3 µM | > 284 µM | 0.9
32 | COc1ccc(/C(C)=N/NC(=O)/C=C/c2ccc(C(C)(C)C)cc2)cc1OC |  | > 263 µM | > 263 µM | 
33 | CC(C)(C)c1ccc(/C=C/C(=O)N/N=C/c2ccccc2)cc1 | 22.1 µM | 5.8 µM | 87.5 µM | 3.8
34 | Cc1ccc(/C=N/NC(=O)[C@@H]2C[C@H]2c2ccc(C(C)(C)C)cc2)cc1 |  | 6.6 µM |  | 
35 | Cc1ccc(/C=N/NC(=O)CCc2ccc(C(C)(C)C)cc2)cc1 |  | > 100 µM | > 100 µM | 
36 | O=C(N/N=C/c1ccc(O)cc1)[C@@H]1C[C@H]1c1ccccc1 | 15 µM | 6.4 µM | 8.7 µM | 2.3
37 | C/C(=N\NC(=O)/C=C/c1ccc(C(C)(C)C)cc1)c1ccc(Cl)cc1 |  | > 282 µM | > 282 µM | 
38 | CCOc1ccc(/C=N/NC(=O)CCc2ccccc2)cc1OCC |  | > 294 µM | > 294 µM | 
